One data set relates to L929. The data set is described as follows: Cytotoxicity against mouse L929 cells assessed as reduction in cell viability up to 200 ug/ml after 5 days by MTT assay. The class given is cell-based. The note with it: l929, 120 h. Summed up:
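MTT viability assay in mouse fibroblasts, run on compounds active against TB, with 200 µg/mL as the highest test concentration.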
In general terms: Tetrazolium dyes change colour on reduction, which living cells bring about.

Data set [1] concerns Mycobacterium tuberculosis. Nature of the data set: Antitubercular activity against Mycobacterium tuberculosis H37Rv strain. The class given is functional.
The subject of data set [2] is Mycobacterium tuberculosis. Nature of the data set: Antitubercular activity against Mycobacterium tuberculosis H37Rv strain by BACTEC 460 radiometric assay. In kind it is functional, organism-based.
Data set [3] deals with Mycobacterium tuberculosis. The data set is described as follows: Antitubercular activity against Mycobacterium tuberculosis H37Rv strain at 6.25 ug/ml by microplate alamar blue assay. In kind it is functional. (In general: Alamar Blue is a resazurin reagent that responds to reducing activity.)
In data set [4] the test system is Mycobacterium tuberculosis. Nature of the data set: Antitubercular activity against Mycobacterium tuberculosis H37Rv strain at 1.56 ug/ml by microplate alamar blue assay. The class given is functional.

As usually defined, the MIC99 is the lowest concentration that inhibits either 99% of growth or 99% of the strains tested, depending on the study. For orientation: IC50 means the concentration that inhibits the measured activity by half. The term MIC90 denotes an inhibitory concentration at the 90% level, which refers to growth in some studies and to a panel of isolates in others. What is called inhibition is how much of the control response was suppressed. High values mean strong suppression, low ones little suppression.

Structures are written as SMILES. ≈ marks a conversion by molar mass, not a printed value.

On to `NNC(=O)c1cc(C23CC4CC(CC(C4)C2)C3)c2ccccc2n1`, for which the Activity entry with L929 is “Non-toxic”. Further, the MIC99 in data set [1] turned out to be 3.12 µg/mL (≈ 9.72 µM).

In data set [2], `CCCCCCCCCCC(=O)NNC(=O)c1cc(C23CC4CC(CC(C4)C2)C3)c2ccccc2n1` showed a half-maximal inhibitory concentration (IC50) of 26.9 µM and an MIC90 of 6.25 µg/mL (≈ 12.8 µM). In addition, the Activity result in the data set with L929 is “Non-toxic”. In addition, the inhibition at 6.25 µg/mL in data set [3] was 32%.

The molecule `O=C(NNC(=O)c1ccco1)c1cc(C23CC4CC(CC(C4)C2)C3)c2ccccc2n1` yielded an MIC90 in data set [2] of 6.25 µg/mL (≈ 15 µM). Besides, the Activity result with L929 was “Non-toxic”. Moreover, in data set [3], testing at 6.25 µg/mL gave an inhibition of 0%.

In data set [2], `O=C(NNC(=O)c1c(F)c(F)c(F)c(F)c1F)c1cc(C23CC4CC(CC(C4)C2)C3)c2ccccc2n1` gave an IC50 of 1.66 µM and an MIC90 of 6.25 µg/mL (≈ 12.1 µM). Also, the Activity entry in the data set with L929 is “Non-toxic”. Besides, in data set [3], the inhibition at 6.25 µg/mL amounted to 88%.

As to `O=C(NNC(=O)c1cccs1)c1cc(C23CC4CC(CC(C4)C2)C3)c2ccccc2n1`, in data set [2], half-maximal inhibition (IC50) required 148 µM and the MIC90 was found to be 6.25 µg/mL (≈ 14.5 µM). Moreover, the Activity entry in the data set with L929 was “Non-toxic”. Besides, 6.25 µg/mL produced 9% inhibition in data set [3].

Consider `O=C(NNC(=O)N1CCOCC1)c1cc(C23CC4CC(CC(C4)C2)C3)c2ccccc2n1`, for which, in data set [2], the IC50 was 468 µM and the MIC90 was found to be 6.25 µg/mL (≈ 14.4 µM). In the data set on L929, the Activity entry is listed as “Non-toxic”. Also, the inhibition at 6.25 µg/mL in data set [3] worked out at 3%.

Consider `O=C(NNC(=O)c1cc(C23CC4CC(CC(C4)C2)C3)c2ccccc2n1)c1ccccc1`, for which, in data set [2], the IC50 was 107 µM and the MIC90 is 6.25 µg/mL (≈ 14.7 µM). Besides, the Activity result in the data set with L929 is “Non-toxic”. The molecule further showed an inhibition at 6.25 µg/mL in data set [3] of 12%.

In data set [2], `O=C(NNC(=O)c1cc(C23CC4CC(CC(C4)C2)C3)c2ccccc2n1)c1cccc(C(F)(F)F)c1` gave an IC50 of 5.75 µM and an MIC90 of 6.25 µg/mL (≈ 12.7 µM). Further, in the data set with L929, the Activity result is recorded as “Non-toxic”. The molecule also yielded an inhibition at 6.25 µg/mL in data set [3] of 69%.

In data set [2], `O=C(NNC(=O)c1cc(C23CC4CC(CC(C4)C2)C3)c2ccccc2n1)c1ccncc1` showed an IC50 of 11.5 µM and an MIC90 of 6.25 µg/mL (≈ 14.7 µM). Further, in the data set with L929, the Activity result is given as “Non-toxic”. Also, the inhibition at 6.25 µg/mL in data set [3] is 56%.

In data set [2], `O=C(NNC(=O)c1cccc2ccccc12)c1cc(C23CC4CC(CC(C4)C2)C3)c2ccccc2n1` had an IC50 of 4.47 µM and an MIC90 of 6.25 µg/mL (≈ 13.1 µM). In addition, the Activity result in the data set on L929 is recorded as “Non-toxic”. This molecule displayed an inhibition at 6.25 µg/mL in data set [3] of 88%.

In data set [2], `O=C(NNC(=O)c1cc(C23CC4CC(CC(C4)C2)C3)c2ccccc2n1)c1cccnc1` had an IC50 of 5.13 µM and an MIC90 of 6.25 µg/mL (≈ 14.7 µM). Moreover, the Activity result with L929 is listed as “Non-toxic”. This molecule had an inhibition at 6.25 µg/mL in data set [3] of 74%.

Consider `O=C(NNC(=O)c1cc(C23CC4CC(CC(C4)C2)C3)c2ccccc2n1)Nc1ccc(OC(F)(F)F)cc1`, for which, in data set [2], the IC50 is 0.427 µM and the MIC90 worked out at 3.12 µg/mL (≈ 5.96 µM). Moreover, in the data set with L929, the Activity result is listed as “Non-toxic”. The molecule further showed an inhibition at 6.25 µg/mL in data set [3] of 99%. The molecule also returned an inhibition at 1.56 µg/mL in data set [4] of 50%.

`C=CCCCCCCCCC(=O)NNC(=O)c1cc(C23CC4CC(CC(C4)C2)C3)c2ccccc2n1`: in data set [2], inhibition was half-maximal at 12.9 µM (IC50) and the MIC90 came out at 6.25 µg/mL (≈ 12.8 µM). Besides, in the data set on L929, the Activity result is reported as “Non-toxic”. In addition, 6.25 µg/mL produced 50% inhibition in data set [3].
